ChEMBL document CHEMBL1154716, “Synthesis of some new S-triazine based chalcones and their derivatives as potent antimicrobial agents” (2010)
In brackets after ≈: the same amount, converted by molar mass. Activity calls are given as the source filed them. No cut-off for these calls is given here.

Columns and labels:
Pseudomonas aeruginosa [1] = assay: Antimicrobial activity against Pseudomonas aeruginosa at 1 umol/spot after 18 hrs by TLC-bioautographic method; format: functional
How it was run: (§1)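 TLC bioautography. Samples are spotted on silica gel TLC plates, then sprayed with bacteria (1.0 × 10^5 cfu/ml) in tryptic soy broth. Plates are incubated 18 h at 37 C and sprayed with 3% aqueous p-iodonitrotetrazolium violet. After a further 3 h, growth is stopped with 70% EtOH. White zones on a pink background are scored as inhibition-zone diameter with standard errors.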

Pseudomonas aeruginosa [2] = assay: Antimicrobial activity against Pseudomonas aeruginosa after 24 hrs by microdilution technique; format: functional
How it was run: (§2)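 Broth microdilution in LB medium. Inoculum is 1.0 × 10^4 cfu per well, from a saline-adjusted suspension of 1.0 × 10^5 cfu/ml. Compounds are dissolved in DMSO. Incubated 24 h at 28 C. MIC is the lowest concentration with no visible growth under a binocular microscope. MBC is read by subculture into fresh broth for 72 h, with no growth taken as 99.5% kill. OD is read at 655 nm.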

Bacillus cereus [3] = assay: Antimicrobial activity against Bacillus cereus at 10 ug/disk after 24 hrs by disk diffusion assay; format: functional
How it was run: (§3)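 Disc diffusion on 4 mm filter discs. Bacteria are grown overnight in LB at 28 C, then adjusted in saline to 1.0 × 10^5 cfu/ml. The suspension is mixed into top agar over peptone agar plates. Plates are incubated 24 h at 28 C, and growth-inhibition zone diameter is measured. Streptomycin and ampicillin controls are applied from a 1 mg/ml stock. Tests are done in duplicate.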

Micrococcus flavus [4] = assay: Antimicrobial activity against Micrococcus flavus at 1 umol/spot after 18 hrs by TLC-bioautographic method; format: functional; how it was run: as §1
Staphylococcus aureus [5] = assay: Antimicrobial activity against Staphylococcus aureus at 1 umol/disk after 24 hrs by disk diffusion assay; format: functional; how it was run: as §3
Listeria monocytogenes [6] = assay: Antimicrobial activity against Listeria monocytogenes at 1 umol/disk after 24 hrs by disk diffusion assay; format: functional; how it was run: as §3
Escherichia coli [7] = assay: Antimicrobial activity against Escherichia coli at 10 ug/disk after 24 hrs by disk diffusion assay; format: functional; how it was run: as §3
Enterobacter cloacae [8] = assay: Antimicrobial activity against Enterobacter cloacae at 1 umol/disk after 24 hrs by disk diffusion assay; format: functional; how it was run: as §3
Listeria monocytogenes [9] = assay: Antimicrobial activity against Listeria monocytogenes after 24 hrs by microdilution technique; format: functional; how it was run: as §2
Escherichia coli [10] = assay: Antimicrobial activity against Escherichia coli at 1 umol/spot after 18 hrs by TLC-bioautographic method; format: functional; how it was run: as §1
Bacillus cereus [11] = assay: Antimicrobial activity against Bacillus cereus at 1 umol/spot after 18 hrs by TLC-bioautographic method; format: functional; how it was run: as §1
Bacillus cereus [12] = assay: Antimicrobial activity against Bacillus cereus after 24 hrs by microdilution technique; format: functional; how it was run: as §2
Pseudomonas aeruginosa [13] = assay: Antimicrobial activity against Pseudomonas aeruginosa at 1 umol/disk after 24 hrs by disk diffusion assay; format: functional; how it was run: as §3
Staphylococcus aureus [14] = assay: Antimicrobial activity against Staphylococcus aureus after 24 hrs by microdilution technique; format: functional; how it was run: as §2
Salmonella typhimurium [15] = assay: Antimicrobial activity against Salmonella Typhimurium at 1 umol/disk after 24 hrs by disk diffusion assay; format: functional, organism-based; settings: Salmonella enterica subsp. enterica serovar Typhimurium; how it was run: as §3
Enterobacter cloacae [16] = assay: Antimicrobial activity against Enterobacter cloacae at 10 ug/disk after 24 hrs by disk diffusion assay; format: functional; how it was run: as §3
Listeria monocytogenes [17] = assay: Antimicrobial activity against Listeria monocytogenes at 1 umol/spot after 18 hrs by TLC-bioautographic method; format: functional; how it was run: as §1
Listeria monocytogenes [18] = assay: Antimicrobial activity against Listeria monocytogenes at 10 ug/disk after 24 hrs by disk diffusion assay; format: functional; how it was run: as §3
Micrococcus flavus [19] = assay: Antimicrobial activity against Micrococcus flavus after 24 hrs by microdilution technique; format: functional; how it was run: as §2
Escherichia coli [20] = assay: Antimicrobial activity against Escherichia coli at 1 umol/disk after 24 hrs by disk diffusion assay; format: functional; how it was run: as §3
Salmonella typhimurium [21] = assay: Antimicrobial activity against Salmonella Typhimurium at 10 ug/disk after 24 hrs by disk diffusion assay; format: functional, organism-based; settings: Salmonella enterica subsp. enterica serovar Typhimurium; how it was run: as §3
Micrococcus flavus [22] = assay: Antimicrobial activity against Micrococcus flavus at 10 ug/disk after 24 hrs by disk diffusion assay; format: functional; settings: for zone of inhibition at 10 µg/disc: read-out: IZ; how it was run: as §3
Enterobacter cloacae [23] = assay: Antimicrobial activity against Enterobacter cloacae at 1 umol/spot after 18 hrs by TLC-bioautographic method; format: functional; how it was run: as §1
Staphylococcus aureus [24] = assay: Antimicrobial activity against Staphylococcus aureus at 10 ug/disk after 24 hrs by disk diffusion assay; format: functional; how it was run: as §3
Escherichia coli [25] = assay: Antimicrobial activity against Escherichia coli after 24 hrs by microdilution technique; format: functional; how it was run: as §2
Staphylococcus aureus [26] = assay: Antimicrobial activity against Staphylococcus aureus at 1 umol/spot after 18 hrs by TLC-bioautographic method; format: functional; how it was run: as §1
Salmonella typhimurium [27] = assay: Antimicrobial activity against Salmonella Typhimurium after 24 hrs by microdilution technique; format: functional, Salmonella enterica subsp. enterica serovar Typhimurium; settings: Salmonella enterica; how it was run: as §2
Bacillus cereus [28] = assay: Antimicrobial activity against Bacillus cereus at 1 umol/disk after 24 hrs by disk diffusion assay; format: functional; how it was run: as §3
Enterobacter cloacae [29] = assay: Antimicrobial activity against Enterobacter cloacae after 24 hrs by microdilution technique; format: functional; how it was run: as §2
Salmonella typhimurium [30] = assay: Antimicrobial activity against Salmonella Typhimurium at 1 umol/spot after 18 hrs by TLC-bioautographic method; format: functional, Salmonella enterica subsp. enterica serovar Typhimurium; how it was run: as §1
Micrococcus flavus [31] = assay: Antimicrobial activity against Micrococcus flavus at 1 umol/disk after 24 hrs by disk diffusion assay; format: functional; how it was run: as §3
Pseudomonas aeruginosa [32] = assay: Antimicrobial activity against Pseudomonas aeruginosa at 10 ug/disk after 24 hrs by disk diffusion assay; format: functional; how it was run: as §3

MIC (Pseudomonas aeruginosa [2]) [µM] | MIC (Listeria monocytogenes [9]) [µM] | MIC (Bacillus cereus [12]) [µM] | MIC (Staphylococcus aureus [14]) [µM] | SMILES | inhibition zone (IZ) (Pseudomonas aeruginosa [1]) | MBC (Pseudomonas aeruginosa [2]) [µM] | inhibition zone (IZ) (Bacillus cereus [3]) | inhibition zone (IZ) (Micrococcus flavus [4]) | inhibition zone (IZ) (Staphylococcus aureus [5]) | inhibition zone (IZ) (Listeria monocytogenes [6]) | inhibition zone (IZ) (Enterobacter cloacae [8]) | MBC (Listeria monocytogenes [9]) [µM] | inhibition zone (IZ) (Escherichia coli [10]) | inhibition zone (IZ) (Bacillus cereus [11]) | MBC (Bacillus cereus [12]) [µM] | inhibition zone (IZ) (Pseudomonas aeruginosa [13]) | MBC (Staphylococcus aureus [14]) [µM] | inhibition zone (IZ) (Salmonella typhimurium [15]) | inhibition zone (IZ) (Enterobacter cloacae [16]) | inhibition zone (IZ) (Listeria monocytogenes [17]) [millimeter] | further results
90 (≈ 49.8 µg/mL) | 180 (≈ 99.7 µg/mL) | 45 (≈ 24.9 µg/mL) | 90 (≈ 49.8 µg/mL) | N#Cc1c(-c2cccs2)cc(-c2ccc(Nc3nc(Nc4ccccc4)nc(Nc4ccccc4)n3)cc2)nc1N | inactive | 180 (≈ 99.7 µg/mL) | inactive | 0.08 millimeter | inactive | inactive | inactive | 360 (≈ 199 µg/mL) | 0.06 millimeter | inactive | 90 (≈ 49.8 µg/mL) | inactive | 180 (≈ 99.7 µg/mL) | inactive | inactive | 0.09 | inhibition zone (IZ) (Escherichia coli [7]): inactive; inhibition zone (IZ) (Listeria monocytogenes [18]): inactive; MBC (Micrococcus flavus [19]): 90 µM (≈ 49.8 µg/mL); MIC (Micrococcus flavus [19]): 45 µM (≈ 24.9 µg/mL); inhibition zone (IZ) (Escherichia coli [20]): inactive; inhibition zone (IZ) (Salmonella typhimurium [21]): inactive; zone of inhibition at 10 µg/disc (Micrococcus flavus [22]): 7 mm; inhibition zone (IZ) (Enterobacter cloacae [23]): 0.08 millimeter; inhibition zone (IZ) (Staphylococcus aureus [24]): inactive; MBC (Escherichia coli [25]): 90 µM (≈ 49.8 µg/mL); MIC (Escherichia coli [25]): 45 µM (≈ 24.9 µg/mL); inhibition zone (IZ) (Staphylococcus aureus [26]): inactive; MBC (Salmonella typhimurium [27]): 90 µM (≈ 49.8 µg/mL); MIC (Salmonella typhimurium [27]): 45 µM (≈ 24.9 µg/mL); inhibition zone (IZ) (Bacillus cereus [28]): inactive; MBC (Enterobacter cloacae [29]): 180 µM (≈ 99.7 µg/mL); MIC (Enterobacter cloacae [29]): 90 µM (≈ 49.8 µg/mL); inhibition zone (IZ) (Salmonella typhimurium [30]): 0.07 millimeter; inhibition zone (IZ) (Micrococcus flavus [31]): 0.04 millimeter; inhibition zone (IZ) (Pseudomonas aeruginosa [32]): inactive
688 (≈ 400 µg/mL) | 688 (≈ 400 µg/mL) | 172 (≈ 100 µg/mL) | 172 (≈ 100 µg/mL) | N#Cc1c(-c2ccc(Cl)cc2)cc(-c2ccc(Nc3nc(Nc4ccccc4)nc(Nc4ccccc4)n3)cc2)nc1N | 0.09 millimeter | 688 (≈ 400 µg/mL) | inactive | 0.07 millimeter | inactive | inactive | inactive | 688 (≈ 400 µg/mL) | 0.09 millimeter | inactive | 344 (≈ 200 µg/mL) | inactive | 344 (≈ 200 µg/mL) | inactive | inactive | 0.08 | zone of inhibition at 10 µg/disc (Escherichia coli [7]; read-out: IZ): 7 mm; inhibition zone (IZ) (Listeria monocytogenes [18]): inactive; MBC (Micrococcus flavus [19]): 344 µM (≈ 200 µg/mL); MIC (Micrococcus flavus [19]): 172 µM (≈ 100 µg/mL); inhibition zone (IZ) (Escherichia coli [20]): 0.04 millimeter; inhibition zone (IZ) (Salmonella typhimurium [21]): inactive; zone of inhibition at 10 µg/disc (Micrococcus flavus [22]): 7 mm; inhibition zone (IZ) (Enterobacter cloacae [23]): 0.08 millimeter; inhibition zone (IZ) (Staphylococcus aureus [24]): inactive; MBC (Escherichia coli [25]): 344 µM (≈ 200 µg/mL); MIC (Escherichia coli [25]): 172 µM (≈ 100 µg/mL); inhibition zone (IZ) (Staphylococcus aureus [26]): inactive; MBC (Salmonella typhimurium [27]): 344 µM (≈ 200 µg/mL); MIC (Salmonella typhimurium [27]): 172 µM (≈ 100 µg/mL); inhibition zone (IZ) (Bacillus cereus [28]): inactive; MBC (Enterobacter cloacae [29]): 344 µM (≈ 200 µg/mL); MIC (Enterobacter cloacae [29]): 172 µM (≈ 100 µg/mL); inhibition zone (IZ) (Salmonella typhimurium [30]): 0.08 millimeter; inhibition zone (IZ) (Micrococcus flavus [31]): 0.04 millimeter; inhibition zone (IZ) (Pseudomonas aeruginosa [32]): inactive
408 (≈ 200 µg/mL) | 408 (≈ 200 µg/mL) | 204 (≈ 100 µg/mL) | 408 (≈ 200 µg/mL) | O=C(/C=C/c1cccs1)c1ccc(Nc2nc(Nc3ccccc3)nc(Nc3ccccc3)n2)cc1 | inactive | 816 (≈ 400 µg/mL) | inactive | inactive | inactive | inactive | inactive | 816 (≈ 400 µg/mL) | inactive | inactive | 408 (≈ 200 µg/mL) | inactive | 816 (≈ 400 µg/mL) | inactive | inactive | 0.08 | inhibition zone (IZ) (Escherichia coli [7]): inactive; inhibition zone (IZ) (Listeria monocytogenes [18]): inactive; MBC (Micrococcus flavus [19]): 408 µM (≈ 200 µg/mL); MIC (Micrococcus flavus [19]): 204 µM (≈ 100 µg/mL); inhibition zone (IZ) (Escherichia coli [20]): inactive; inhibition zone (IZ) (Salmonella typhimurium [21]): inactive; inhibition zone (IZ) (Micrococcus flavus [22]): inactive; inhibition zone (IZ) (Enterobacter cloacae [23]): 0.08 millimeter; inhibition zone (IZ) (Staphylococcus aureus [24]): inactive; MBC (Escherichia coli [25]): 816 µM (≈ 400 µg/mL); MIC (Escherichia coli [25]): 408 µM (≈ 200 µg/mL); inhibition zone (IZ) (Staphylococcus aureus [26]): inactive; MBC (Salmonella typhimurium [27]): 816 µM (≈ 400 µg/mL); MIC (Salmonella typhimurium [27]): 408 µM (≈ 200 µg/mL); inhibition zone (IZ) (Bacillus cereus [28]): inactive; MBC (Enterobacter cloacae [29]): 408 µM (≈ 200 µg/mL); MIC (Enterobacter cloacae [29]): 204 µM (≈ 100 µg/mL); inhibition zone (IZ) (Salmonella typhimurium [30]; Salmonella enterica subsp. enterica serovar Typhimurium): inactive; inhibition zone (IZ) (Micrococcus flavus [31]): inactive; inhibition zone (IZ) (Pseudomonas aeruginosa [32]): inactive
